AHR activator: activates the human aryl hydrocarbon receptor. P35869. AHR-responsive luciferase reporter cells, luminescence. activation, % at 5 µM. hit rate 2.5% among 320,000. AID 2796; in the data active means activation above about 47%
proCasp7 act: activates human procaspase-7, counter-screen for procaspase-3 activators; P55210; recombinant procaspase-7, Ac-DEVD-pNA absorbance 405 nm; D23A/D198A/D206A triple mutant, cannot self-cleave; scale: DMSO 0, 5 µM enzyme 100; activation, % at 8.5 µM; hit rate 0.093% among 330,000;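 active means percent activation above the screen-wide mean plus 3 SD, cut at about 25% in these data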
Target sequence (P55210 whole entry D23A/D198A/D206A): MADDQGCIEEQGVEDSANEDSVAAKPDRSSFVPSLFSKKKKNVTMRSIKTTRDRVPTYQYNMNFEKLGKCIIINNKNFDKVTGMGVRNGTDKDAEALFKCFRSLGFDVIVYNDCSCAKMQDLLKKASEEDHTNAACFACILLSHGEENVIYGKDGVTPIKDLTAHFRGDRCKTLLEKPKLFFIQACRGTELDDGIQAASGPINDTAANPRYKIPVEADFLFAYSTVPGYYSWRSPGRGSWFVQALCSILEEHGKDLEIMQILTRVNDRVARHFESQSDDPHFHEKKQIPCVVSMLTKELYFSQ
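Material: Procaspase-7 triple mutant (PC-7 D3A) | Quantity: 2 µM procaspase-7 mutant as dispensed | Reagent: DEVD-pNA substrate | Times: 1 h preincubation, 2 h reaction | Technique: 405 nm absorbance of p-nitroaniline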
PolyA inhibitor: blocks polyadenylation in yeast reporter cells. S. cerevisiae SKY197-pL101 polyadenylation reporter, beta-gal luminescence; efflux-impaired pdr1/pdr3 knockout yeast; score 100 = 6 SD above DMSO. activity score, % at 12 µM. hit rate 0.02% among 300,000. AID 1875;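 active means lowest replicate activity score at least 50, where 100 means six control SD above control mean; inconclusive means lowest score under 50 but half or more replicates reach 50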;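 further: yeast exposed to compound for 9 h at 30 °C; higher score means more reporter readthrough which indicates perturbed polyadenylation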
procasp3 activ: activators of human procaspase-3; P42574; recombinant procaspase-3 D3A, Ac-DEVD-pNA absorbance 405 nm; activation, % at 8.5 µM; hit rate 0.11% among 330,000; AID 463141;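 active means activation above the mean of all tested compounds plus 3 SD, cut at about 21% in these data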
Target sequence (P42574 whole entry D9A/D28A/D175A): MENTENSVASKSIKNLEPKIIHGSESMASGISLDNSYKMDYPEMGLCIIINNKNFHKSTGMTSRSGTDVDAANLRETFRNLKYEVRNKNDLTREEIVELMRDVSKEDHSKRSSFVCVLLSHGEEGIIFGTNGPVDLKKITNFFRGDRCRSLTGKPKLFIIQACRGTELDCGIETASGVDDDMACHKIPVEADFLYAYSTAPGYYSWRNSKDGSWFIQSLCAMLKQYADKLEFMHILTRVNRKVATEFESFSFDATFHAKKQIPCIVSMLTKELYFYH
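Assay system: Procaspase-3 D3A mutant, all three cleavage aspartates alanine. Buffer or medium: Zinc-free HEPES saline buffer with Triton X-100. Times: 1 h compound preincubation, 2 h substrate hydrolysis at 25 °C. Measured by: 405 nm absorbance of p-nitroaniline, reads at 0 and 120 min. Read-out basis: percent activation relative to control range. Replicates: singlicate.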
Large screens that a line does not name were inactive. Most compounds without a hit are left out; they make up all but 2.6% or so of the library.

COc1ccc(C(=O)Nc2ccc(C)cn2)c(OC)c1	AHR activator 49.0
O=C(COC(=O)CNC(=O)c1ccc(Cl)c([N+](=O)[O-])c1)NC(=O)c1ccccc1	AHR activator 56.9
CC1CCc2c(sc3[nH]c(=S)n(C)c(=O)c23)C1 (stereo not drawn)	none
CC(=O)c1c(N)[nH]c(-c2ccccc2)nc1=S	AHR activator 62
COc1ccc(-c2nc(SCC(=O)Nc3nccs3)c(-c3ccc(Cl)cc3)[nH]2)cc1	AHR activator 72.0
NC(=O)c1c(NC(=O)c2cnccn2)sc2c1CCCC2	none
CCOc1ccc(NC(=S)Nc2cccc3cnccc23)cc1	AHR activator 59.6
Cn1c2ccc(Cl)cc2c2nc3ccccc3nc21	AHR activator 56.4
Cc1ccc(C(=O)NC(=S)N2CCN(C)CC2)cc1Br	none (no result: AHR activator, proCasp7 act, procasp3 activ)
CCOc1ccccc1OCCC(=O)N1CCN(S(=O)(=O)c2ccccc2[N+](=O)[O-])CC1	none (no result: PolyA inhibitor)
CC(NC(=O)c1ccc(Br)cc1)c1ccccc1 (stereo not drawn)	PolyA inhibitor 70.1
O=C(NCc1ccc(Cl)cc1)C1CCC(=O)N(C2CCCCCC2)C1 (stereo not drawn)	none
C/C(=N\Nc1ccc(F)cc1F)c1ccc(N2CCOCC2)cc1	none
Cc1cc(C)c(C(CC(=O)c2cccs2)C(C#N)C#N)c(C)c1 (stereo not drawn)	AHR activator 58.1
COc1ccc2nc(-c3ccccn3)[nH]c2c1	AHR activator 47
Cc1ccc(S(=O)(=O)NC(C)(C)CN2CCCCC2)cc1	none
Cc1cc(NC(=O)CSc2nnnn2-c2ccccc2)no1	none
Cc1nc2c(c(-c3ccccc3)c1C#N)C(=O)c1ccccc1-2	none
O=C(Nc1nc2ccccc2[nH]1)c1cccc(Br)c1	AHR activator 56.6
COc1ccc2[nH]c(C(=O)Nc3ncc(C)cc3Br)cc2c1	none
Cc1ccc(SSc2cc(C)ccc2N)c(N)c1	AHR activator 58.1
O=C(/C=C\c1cn(-c2ccccc2)nc1-c1ccccc1)Nc1nccs1	AHR activator 73
COc1ccc(-c2nc3ccccc3s2)cc1NC(C)=O	AHR activator 57.1
CCOC(=O)CCNC(=O)N1CCCC(C(=O)c2cc(C)c(OC)c(C)c2)C1 (stereo not drawn)	none
OCCCNc1nc(-c2ccc(Cl)cc2)nnc1-c1ccccc1	AHR activator 64
COc1ccc(-c2cc(C(=O)N/N=C/c3ccc4c(c3)OCO4)c3ccccc3n2)c(OC)c1	AHR activator 49
CCOC(=O)c1csc(NC(=O)C2=COCCO2)n1	none
C/C(=N\Nc1ccc(F)cc1F)c1ccc(Br)s1	AHR activator 54.4
Cc1cc(C)cc(OCC(=O)Nc2cnn(CCCC(=O)O)c2)c1	none
COc1ccc(S(=O)(=O)N(C)C)cc1NC(=O)COC(=O)C1CC1	none (no result: PolyA inhibitor)
CCCC(=O)NC(=S)Nc1sc2c(c1C(N)=O)CCC2	none
CCc1cc(-c2ccc3c(c2)COc2c4ccccc4nn2-3)on1	none
O=C(Nc1ccccc1F)C(=O)Nc1cccc2ccccc12	none
COCC(=O)Nc1ccc2c(c1)OCC(=O)N2Cc1ccc(C)cc1	none
COc1ccc2c3n([n+]([O-])c2c1)CCN=C3c1ccc(Cl)cc1	none (no result: PolyA inhibitor)
COc1ccc(/C=C/C(=O)Nc2cccc(S(=O)(=O)NC3=NCCCCC3)c2)c(OC)c1	none (no result: PolyA inhibitor)
N#Cc1ccc(CN2CCN(C(=O)c3cc(C4CC4)nn3-c3ccccc3)CC2)cc1	none (no result: PolyA inhibitor)
COc1cccc(NC(=O)CN(C)C(=O)c2ccc(OCc3ccccc3)c(OC)c2)c1	none
CCOc1ccc(NC(=S)Nc2ccc(OCC)cc2)cc1	none
COc1ccccc1/C=N\Nc1cn[nH]c(=O)c1Cl	AHR activator 47.9
Cc1onc(-c2c(Cl)cccc2Cl)c1C(=O)Nc1nccs1	none
COc1cccc(NC(=O)c2sc3ncn(CC(=O)N4CCN(c5ccccn5)CC4)c(=O)c3c2C)c1	none
CN(CC(=O)NCC1CCCCC1)CC(=O)Nc1ccccc1Br	none (no result: PolyA inhibitor)
COc1ccc(C(=O)O/N=C(\N)c2ccc(Cl)cc2)cc1	none
Cc1ccc(C2=NCCn3c2c2ccc([N+](=O)[O-])cc2[n+]3[O-])cc1	none
COc1ccc([N+](=O)[O-])cc1NC(=O)CSc1nccc(C)n1	AHR activator 69
CCN(CC(=O)Nc1c(F)cccc1F)C(=O)c1cc(S(=O)(=O)N2CCOCC2)ccc1N1CCCC1	none
N=C1/C(=C/c2cccn2-c2ccc([N+](=O)[O-])cc2)C(=O)N=C2SC=CN12	none
O=C(Nc1ccc2c(c1)OCO2)c1noc2c1CCCC2	AHR activator 55.0
O=C(NCc1cc2ccccc2[nH]1)c1ccccc1F	AHR activator 47.6
Oc1cccc(/C=C/c2ccc3cccc(O)c3n2)c1	AHR activator 70.3
Cc1nn(-c2ccc(F)cc2)c2nc(N)c(C#N)c(-c3ccc(O)c(O)c3)c12	none (no result: AHR activator, proCasp7 act, procasp3 activ)
Cc1cc(/C=C2\NC(=O)NC2=O)c(C)n1-c1cccnc1	AHR activator 100
CC(=O)Nc1ccc(S(=O)(=O)N2CCC(C(=O)NCc3ccncc3)CC2)cc1	none
CC(=O)SC(C[N+](=O)[O-])c1cn(C(C)=O)c2ccccc12 (stereo not drawn)	AHR activator 62.9
O=C1CCC(C(=O)Nc2cc(C(F)(F)F)ccc2-n2cncn2)=NN1	none
O=C(COc1ccccc1)Nc1nc(-c2cccnc2)cs1	AHR activator 54.9 (no result: PolyA inhibitor)
Cc1cccc(C(=O)NNC(=O)c2cc3cc4ccccc4nc3s2)c1	AHR activator 74
COc1ccc(Br)cc1C(=O)Nc1ccc(Cc2ccncc2)cc1	AHR activator 58.8
COc1ccc(-c2[nH]c(-c3cccc(OC)c3)nc2SCC(=O)NCc2ccco2)cc1	AHR activator 77.4 (no result: PolyA inhibitor)
COc1ccc(/C=N/Nc2cc(C)nc3ccc(OC)cc23)c(OC)c1	none
COc1cccc(C(=O)Nc2ccc3ccccc3c2)c1	none
O=C(NC(=S)Nc1ccccc1N1CCCCC1)c1cccs1	none
COc1ccccc1NC(=O)/C=C/c1cc([N+](=O)[O-])ccc1OC(F)F	AHR activator 49.0
CCOC(=O)Cn1c(=N)n(CCOc2ccc(OC)cc2)c2ccccc21	none
CC(=O)c1c(C)[nH]c(C(=O)Nc2cccc(C)c2C)c1C	AHR activator 54.8
Cc1ccc(C(=O)N(CC(C)C)c2nc3ccccc3s2)o1	AHR activator 72
CSc1ccc(CCNS(=O)(=O)c2csc(C(N)=O)c2)cc1	none
COc1ccc2[nH]c(C(=O)Nc3ccc(F)cc3Br)cc2c1	AHR activator 50
Cc1ccc(NC(=O)C2COc3ccccc3O2)cc1S(=O)(=O)N1CCCCC1 (stereo not drawn)	none (no result: PolyA inhibitor)
O=C(Cn1nnc(-c2ccccc2NC(=O)c2cccs2)n1)Nc1ccccc1	none
O=c1[nH]c2ccccc2nc1/C=C(\O)c1cccs1	AHR activator 47.9
CCCCn1c(N)c(N(CCOC)C(=O)c2ccc(S(=O)(=O)N3CCCCCC3)cc2)c(=O)[nH]c1=O	none
Cc1sc(N/N=C/C=C/c2ccccc2)nc1-c1ccccc1	AHR activator 73.3
